# A selection: hits, their analogues and other compounds. The true share with any hit is near 2.3%.
# HIF act – HIF pathway transcriptional activation | U2OS HRE-luciferase reporter, luminescence; normalized: DMSO 0%, desferrioxamine 100% | activation, % at 7.5 µM (by protocol) | 0.32% of 300,000 active;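 active = mean activation of at least 10% of the iron chelator positive control signal, with at least half of replicates also reaching 10%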
# T cruzi repl – blocks replication of Trypanosoma cruzi | T. cruzi beta-gal in NIH3T3, luminescence, 90 h | AID 1885 | 1.4% of 300,000 active | inhibition, % (concentration not given with the values);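 active = mean inhibition across valid replicates above about 55%, limit read from the data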;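 note: signal also drops with host cell toxicity which is not excluded here; 0% = plate median of DMSO wells and 100% = zero luminescence signal; higher percent means less beta-gal luminescence so fewer parasites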
#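 System: mouse NIH/3T3 fibroblasts infected with β-gal-expressing T. cruzi Tulahuen C4 / Input: NIH/3T3 cells, 5,000 per well / Buffer or medium: Low-serum DMEM with 2% FBS / Probe or stimulus: 5000 reporter trypomastigotes per well / Schedule: ≥90 h infection period, 3 h prior cell attachment / Measured by: GalScreen luminescence, 60 min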
# KLF5 inhibitor – kruppel-like factor 5 inhibition; DLD-1 KLF5 promoter-luciferase reporter, luminescence; inhibition, % at 5 µM; 0.23% of 290,000 active; AID 1700;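 active = inhibition above a per-plate limit of that plate's mean compound inhibition plus 3 SD, cut at about 60% in these data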;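 note: 0% = DMSO wells and 100% = LY294002 at 200 µM; higher means less KLF5 promoter-driven luciferase light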
# Beta apoptosis – beta cell apoptosis inhibition. INS-1E cytokine-induced death, ATP luminescence, 48 h; percent of positive-control rescue, neutral wells zero. 0.8% of 300,000 active. protection from apoptosis, % (concentration not given with the values). AID 435005;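 active = Every replicate reaches about 75%, or at least half do and their mean reaches it too, limit read from the data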;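 note: 0% = cytokine-treated negative control wells and 100% = positive control rescue; higher means more ATP so stronger rescue from cytokine killing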
# A1 inh – inhibitors of the anti-apoptotic protein A1, read as caspase activation; MEF A1-2A-BIM cells, Caspase-Glo 3/7 luminescence, 3 h; percent of clofoctol response, vehicle zero; caspase activation, % (no concentration beside the values); 0.066% of 330,000 active;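 active = over half of replicate activation scores above 10%, or exactly half above 10 with the replicate mean above 10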
# * hit, by the source's call; ? = inconclusive; nt = not tested or not shown.
SMILES,HIF act,T cruzi repl,KLF5 inhibitor,Beta apoptosis,A1 inh
CN1CCN(c2ccc(S(=O)(=O)N3CCCCC3)cc2[N+](=O)[O-])CC1,0,68*,-23,-3,0
CCCC(=O)Nc1nc(-c2ccc3c(c2)CCN3S(C)(=O)=O)cs1,0,2,-20,nt,1
Cc1cccc(CNc2ncnc3ccc(-c4ccc5c(c4)OCCO5)cc23)c1,nt,nt,nt,108*,1
COc1cccc(CN2CCC(N(CCc3ccccc3)Cc3ccccc3)CC2)c1OC,582*,25,-20,113*,0
C=CC[C@@H](CC(=O)N[C@H](CO)Cc1ccccc1)C(=O)NCCOC(=O)[C@@H](CC=C)CC(=O)OC(C)(C)C,nt,nt,nt,5,1
Cc1cc(C(=O)C(C)OC(=O)c2ccc(NC(=O)CC#N)cc2)c(C)n1-c1ccc(OC(F)F)cc1 (stereo unspecified),nt,nt,nt,88*,-1
CCCS(=O)(=O)c1nc(S(=O)(=O)c2ccc(C)cc2)c(NCCCN2CCCC2=O)s1,-1,-1,-3,-8,0
COc1ccc(S(=O)(=O)NCC(c2cccnc2)N2CCN(Cc3ccccc3)CC2)cc1 (stereo unspecified),0,55*,-57,7,-1
COc1cccc(OCCCn2cc(/C=C3/C(=N)N4C=C(C)SC4=NC3=O)c3ccccc32)c1,0,57*,-14,7,0
CCOC(=O)c1c(-c2ccccc2)c2cc(OC)ccc2n1CCCN(C)C,2,59*,-31,3,0
CC1C(=O)N2CCCc3cc(S(=O)(=O)N(C)CCC#N)cc1c32 (stereo unspecified),0,-10,-7,-4,1
O=c1cc(CN2CCN(Cc3ccccc3)CC2)c2ccc(O)cc2o1,1,56*,-22,nt,0
Cc1cc(Nc2cccc(F)c2)nc(NCc2ccccc2)n1,0,50,-44,106*,0
Cc1c(C)n(CCN(C)C)c2ccc(C(=O)OCCN(C)C)cc12,0,33,5,10,0
Cc1cc(NC(=O)C(C)SCC(=O)N(C)CC(=O)Nc2ccc(F)cc2)no1 (stereo unspecified),0,6,nt,0,0
COc1ccc(NS(=O)(=O)c2ccc(-c3cnc(C4CC4)o3)cc2)cc1OC,-1,-34,36,93*,-2
CC(C)(C)NC(=O)C(c1cccs1)N(C(=O)c1csnn1)c1cccc(F)c1 (stereo unspecified),0,4,-11,-4,0
Cc1cccc(C2c3[nH]c4ccccc4c3CCN2Cc2cccn2-c2ncccn2)c1 (stereo unspecified),1,58*,-4,19,0
Cc1cc(N2CCC(C)CC2)nc(-c2ccccc2O)n1,0,4,-12,9,0
COc1ccccc1S(=O)(=O)c1ccccc1[N+](=O)[O-],-1,-9,-6,4,0
Cc1nc2ccccc2c(=O)n1/N=C/c1c(O)ccc2ccccc12,1,12,4,85*,1
CC1CCC(C(C)C)C(OC(=O)C[n+]2cccc(C(N)=O)c2)C1 (stereo unspecified),-2,-9,-53,-7,?
O=[N+]([O-])c1cc(C(F)(F)F)cc([N+](=O)[O-])c1NCCN1CCNCC1,-13,21,-1,-1,1
Cn1nc([N+](=O)[O-])nc1Oc1ccccc1N,-1,63*,-14,nt,1
C=CCNC(=S)N/N=C/c1ccc(-c2ccc(Cl)cc2Cl)o1,0,60*,nt,22,0
SMILES,HIF act,T cruzi repl,KLF5 inhibitor,Beta apoptosis,A1 inh
CC1CCC(C(C)C)C(OC(=O)COC(=O)c2cccn2C)C1 (stereo unspecified),0,-1,-14,2,1
COCC1CCCCN1C(=O)c1cc(COc2ccc3ncccc3c2)on1 (stereo unspecified),0,-120,-18,86*,-1
CCn1c(SCC(=O)Nc2cc(Cl)ccc2OC)nnc1C1CC1,1,-6,0,-2,0
Cc1cc(C)c[n+](C(C)C(=O)c2ccc(-c3ccccc3)cc2)c1 (stereo unspecified),0,19,-30,93*,0
COC(=O)C1=CN(c2ccc(F)cc2)C=C(C(=O)OC)C1c1ccc([N+](=O)[O-])cc1,0,?,-22,16,0
Cc1ccc(CSCCNS(=O)(=O)c2ccc([N+](=O)[O-])cc2)cc1,0,68*,5,2,1
NC(=S)Nc1cccc2[nH]ccc12,0,64*,-23,-3,-1
Cc1ccc(NC(=O)CN(C)S(=O)(=O)c2cccc3nsnc23)cc1,0,-2,13,-6,1
CCn1nnc(NC(=O)c2ccc([N+](=O)[O-])o2)n1,0,61*,-32,-35,0
C/C(=N\Nc1nc(C)cc(-c2ccccc2)n1)c1ccccc1,2,19,-29,82*,-1
CCOC(=O)c1cc(-c2ccccc2)sc1NC(=O)CC,0,10,-9,-4,0
Cc1ccc(OCc2cc(C(=O)N(C)Cc3cnn(-c4ccccc4C)c3)no2)cn1,1,0,-44,15,-3
COC(=O)c1ccc2c(c1)C(C)(C)C(/C=C/c1ccccc1O)=[N+]2C,-3,74*,-39,1,?
Cc1cccc(C)c1NC(=O)CN(C)C(=O)CN1C(=O)NC2(CCCC2)C1=O,0,-9,nt,1,-1
COc1ccc(CCC(=O)N2CCN(S(=O)(=O)c3ccc(C)cc3)CC2)cc1,nt,nt,nt,-3,0
Cc1cc(NC(=O)C2CCN(C(=O)c3ccco3)CC2)ccc1Br,3,-1,nt,nt,0
COCCC1CCCCN1C(=O)c1cc(COc2ccc(-n3cncn3)cc2)on1 (stereo unspecified),1,-14,-20,87*,0
Cc1ccc(C(=O)Nc2nc(-c3ccccn3)cs2)cc1S(=O)(=O)N1CCOCC1,nt,nt,nt,90*,0
Nc1ccc(Cl)c(S(=O)(=O)Nc2ccc(Cl)cc2)c1,1,64*,-13,0,1
O=C(N/N=C/c1sc(N2CCOCC2)nc1-c1ccccc1)c1ccc(O)cc1,0,-6,6,13,-1
Cc1cccc(NC(=O)c2ccc([N+](=O)[O-])s2)c1C,0,66*,47,105*,1
CN(C)CCCN(C(=O)c1ccc2c(c1)CCCC2)c1nc2c(F)cccc2s1,2,58*,-22,9,1
